In data set [1] the target is T1, Adrenergic receptor alpha-2 (Homo sapiens, UniProt P08913+P18825+P18089).
T1 sequence (P08913 whole entry): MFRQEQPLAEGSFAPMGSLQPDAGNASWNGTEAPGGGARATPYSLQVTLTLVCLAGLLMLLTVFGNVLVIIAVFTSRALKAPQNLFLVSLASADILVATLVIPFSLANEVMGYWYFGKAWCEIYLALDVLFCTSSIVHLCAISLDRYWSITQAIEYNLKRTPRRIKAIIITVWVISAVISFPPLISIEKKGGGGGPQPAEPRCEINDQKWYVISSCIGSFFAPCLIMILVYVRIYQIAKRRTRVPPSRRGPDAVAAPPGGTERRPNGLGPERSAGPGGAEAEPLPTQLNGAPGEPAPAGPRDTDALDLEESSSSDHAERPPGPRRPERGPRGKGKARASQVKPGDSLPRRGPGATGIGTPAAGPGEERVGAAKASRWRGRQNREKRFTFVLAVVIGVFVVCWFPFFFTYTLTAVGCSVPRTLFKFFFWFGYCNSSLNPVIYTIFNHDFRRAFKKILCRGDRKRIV
T1 sequence (P18825 whole entry): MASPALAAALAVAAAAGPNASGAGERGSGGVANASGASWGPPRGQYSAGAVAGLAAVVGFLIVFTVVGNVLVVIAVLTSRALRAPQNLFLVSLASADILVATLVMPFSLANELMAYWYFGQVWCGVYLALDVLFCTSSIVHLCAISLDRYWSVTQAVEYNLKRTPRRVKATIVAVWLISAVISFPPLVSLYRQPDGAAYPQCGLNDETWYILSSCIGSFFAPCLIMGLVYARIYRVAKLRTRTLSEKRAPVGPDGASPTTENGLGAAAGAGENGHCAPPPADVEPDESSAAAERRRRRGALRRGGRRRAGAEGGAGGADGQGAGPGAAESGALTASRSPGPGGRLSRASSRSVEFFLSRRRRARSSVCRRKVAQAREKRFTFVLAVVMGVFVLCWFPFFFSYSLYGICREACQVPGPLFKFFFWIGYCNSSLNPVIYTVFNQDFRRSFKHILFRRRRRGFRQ
T1 sequence (P18089 whole entry): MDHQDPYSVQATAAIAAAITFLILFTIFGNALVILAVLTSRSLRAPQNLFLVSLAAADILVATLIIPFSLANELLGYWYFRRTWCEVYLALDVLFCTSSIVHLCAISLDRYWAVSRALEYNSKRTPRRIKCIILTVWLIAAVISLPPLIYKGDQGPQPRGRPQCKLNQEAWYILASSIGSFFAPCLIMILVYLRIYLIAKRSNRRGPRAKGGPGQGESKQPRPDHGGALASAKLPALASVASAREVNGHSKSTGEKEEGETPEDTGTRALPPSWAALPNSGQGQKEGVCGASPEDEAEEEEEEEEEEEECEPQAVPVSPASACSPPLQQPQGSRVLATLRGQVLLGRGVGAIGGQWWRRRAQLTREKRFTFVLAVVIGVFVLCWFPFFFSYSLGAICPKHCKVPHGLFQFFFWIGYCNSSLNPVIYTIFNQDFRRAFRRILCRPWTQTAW
The data set can be described thus: Displacement of [3H]-RX821002 from adrenergic alpha 2 receptor in post-mortem human brain frontal cortex membrane measured after 30 mins by liquid scintillation counting spectrometry. Format: cell membranes. A general note: Loss of bound radioactivity is the signal in a displacement assay; it reports binding, not function.

Data set [2] in a line: Cmax in CD-1 mouse at 10 mg/kg, po measured after 24 hrs by HPLC/UV-VS analysis. It is filed as ADME, organism-based. Set-up: route oral, dose 10 mg/kg, time 24 hrs. The settings on record: in vivo. In outline:
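Male CD1 mice; plasma concentration of drug at 15 min to 24 h after a single oral 10 mg/kg dose, measured by HPLC with UV at 290 nm (calibration 0,025-5 μg/mL, peak area ratio). Non-compartmental analysis of mean concentration–time curves: AUC by trapezoidal rule, Cmax read directly from the mean curve.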

Regarding `Cl.c1ccc2oc(-c3ncc[nH]3)cc2c1`, the pKi (in general, the Ki on a negative log10 scale, so that one unit is a factor of ten) in data set [1] is reported as 3.18. In addition, the concentration in data set [2] peaked (Cmax) at 600 ng/mL.

The record behind these values is ChEMBL document CHEMBL4825692, “Benzofuranyl-2-imidazoles as imidazoline I2 receptor ligands for Alzheimer's disease” (Eur J Med Chem, 2021).
